According to ChEMBL document CHEMBL2311431, “Synthesis and biological evaluation of some 5-arylidene-2-(1,3-thiazol-2-ylimino)-1,3-thiazolidin-4-ones as dual anti-inflammatory/antimicrobial agents” (Bioorg Med Chem, 2013):
≈ marks a conversion by molar mass, not a printed value.

System: Micrococcus flavus
Test: Antibacterial activity against Micrococcus flavus ATCC 10240 after 24 hr by microdilution test
Assay type: functional
Details: ATCC 10240, 24 h
Outline: (§1)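 Broth microdilution in LB medium, about 1.0×10^4 cfu per well; compounds from 1 mg/ml stocks in 5% DMSO. Incubated 24 h. MIC is the lowest concentration with no visible growth under a binocular microscope. Run in duplicate, repeated three times.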

Compound | MIC [µM]
O=C1N/C(=N\c2nc(-c3ccccc3)cs2)S/C1=C\c1ccccc1 | 27 (≈ 9.81 µg/mL)

System: Talaromyces funiculosus
Test: Antifungal activity against Penicillium funiculosum ATCC 36839 after 72 hrs by serial dilution technique
Assay type: functional
Details: ATCC 36839, 72 h
Outline: (§2)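 Serial dilution in malt broth; compounds from 1 mg/ml stocks in 5% DMSO; 72 h at 28 °C. MIC is the lowest concentration with no visible growth under a binocular microscope. Run in duplicate, repeated three times.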

Compound | MIC [µM]
O=C1N/C(=N\c2nc(-c3ccccc3)cs2)S/C1=C\c1ccccc1 | 19 (≈ 6.91 µg/mL)

Target: not listed separately
Test: Inhibition of soybean lipoxygenase assessed as inhibition of sodium linolate conversion to 13-hydroperoxylinoleic acid after 4 mins by spectrophotometry
Design: species or system Glycine max
Details: read-out: IC50

Compound | IC50 [µM]
O=C1N/C(=N\c2nc(-c3ccccc3)cs2)S/C1=C\c1ccccc1 | 66

System: Mus musculus
Test: Acute toxicity in AKR mouse up to 0.5 mmol/kg, ip
Assay type: organism-based
Details: in vivo

Compound | Activity
O=C1N/C(=N\c2nc(-c3ccccc3)cs2)S/C1=C\c1ccccc1 | Non-toxic

Target: T1, Prostaglandin G/H synthase 1 (Ovis aries) (UniProt P05979)
T1 sequence (whole entry): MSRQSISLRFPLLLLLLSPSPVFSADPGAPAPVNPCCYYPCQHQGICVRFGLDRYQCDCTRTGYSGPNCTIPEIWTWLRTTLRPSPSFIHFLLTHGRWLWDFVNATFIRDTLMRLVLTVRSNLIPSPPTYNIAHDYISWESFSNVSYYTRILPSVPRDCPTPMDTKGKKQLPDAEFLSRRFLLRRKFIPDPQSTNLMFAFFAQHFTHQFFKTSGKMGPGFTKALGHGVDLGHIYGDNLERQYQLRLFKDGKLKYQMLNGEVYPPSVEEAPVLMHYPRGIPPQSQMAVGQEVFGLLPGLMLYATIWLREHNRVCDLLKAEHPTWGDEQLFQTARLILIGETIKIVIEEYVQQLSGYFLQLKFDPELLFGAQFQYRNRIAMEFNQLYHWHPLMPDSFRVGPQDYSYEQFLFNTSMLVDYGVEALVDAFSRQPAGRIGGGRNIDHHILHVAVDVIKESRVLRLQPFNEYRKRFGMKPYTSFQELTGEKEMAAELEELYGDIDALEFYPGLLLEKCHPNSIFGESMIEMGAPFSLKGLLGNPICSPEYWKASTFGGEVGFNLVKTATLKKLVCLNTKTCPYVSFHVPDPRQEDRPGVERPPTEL
Test: Inhibition of ovine COX1 assessed as inhibition of PGF2a production by enzyme immunoassay
Design: concentration or dose not given beside the values
Details: concentration not given here
Outline: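 Ovine COX-1 from a commercial screening kit, tested with 0.1 µM arachidonic acid, which is below the saturating level. COX-derived PGH2 is reduced by SnCl2 to PGF2a, quantified by enzyme immunoassay with a broad prostaglandin antibody. At least triplicate.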

Compound | inhibition [%]
O=C1N/C(=N\c2nc(-c3ccccc3)cs2)S/C1=C\c1ccccc1 | 67

System: Aspergillus niger
Test: Antifungal activity against Aspergillus niger ATCC 6275 after 72 hrs by serial dilution technique
Assay type: functional
Details: ATCC 6275, 72 h
Outline: as §2

Compound | MIC [µM]
O=C1N/C(=N\c2nc(-c3ccccc3)cs2)S/C1=C\c1ccccc1 | 19 (≈ 6.91 µg/mL)

System: Escherichia coli
Test: Bactericidal activity against Escherichia coli ATCC 35210 after 72 hrs by serial subcultivation method
Assay type: functional
Details: ATCC 35210, 72 h

Compound | MBC [µM]
O=C1N/C(=N\c2nc(-c3ccccc3)cs2)S/C1=C\c1ccccc1 | 108 (≈ 39.3 µg/mL)

System: Aspergillus flavus
Test: Antifungal activity against Aspergillus flavus ATCC 9643 after 72 hrs by serial dilution technique
Assay type: functional
Details: ATCC 9643, 72 h
Outline: as §2

Compound | MIC [µM]
O=C1N/C(=N\c2nc(-c3ccccc3)cs2)S/C1=C\c1ccccc1 | 19 (≈ 6.91 µg/mL)

System: Mus musculus
Test: Antiinflammatory activity in AKR mouse assessed as inhibition of carrageenan-induced paw edema at 0.01 mmol/kg, ip measured after 3.5 hrs of carrageenan-challenge
Assay type: functional
Details: not given
Outline: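 AKR mice of both sexes (pregnant females excluded), 6-10 per group, fasted during the experiment. Edema induced by intradermal 0.05 mL of 2% carrageenin into the right hind paw. Compound given at 0.01 mmol/kg ip, suspended in water with Tween-80, at the same time as carrageenin.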

Compound | inhibition in vivo at 10 µmol/kg [%]
O=C1N/C(=N\c2nc(-c3ccccc3)cs2)S/C1=C\c1ccccc1 | 59.3

System: Listeria monocytogenes
Test: Bactericidal activity against Listeria monocytogenes NCTC 7973 after 72 hrs by serial subcultivation method
Assay type: functional
Details: NCTC 7973, 72 h

Compound | MBC [µM]
O=C1N/C(=N\c2nc(-c3ccccc3)cs2)S/C1=C\c1ccccc1 | 27 (≈ 9.81 µg/mL)

System: Aspergillus niger
Test: Fungicidal activity against Aspergillus niger ATCC 6275 after 72 hrs by serial subcultivation method
Assay type: functional
Details: ATCC 6275, 72 h

Compound | MFC [µM]
O=C1N/C(=N\c2nc(-c3ccccc3)cs2)S/C1=C\c1ccccc1 | 25.2 (≈ 9.16 µg/mL)

System: Pseudomonas aeruginosa
Test: Bactericidal activity against Pseudomonas aeruginosa ATCC 27853 after 72 hrs by serial subcultivation method
Assay type: functional
Details: ATCC 27853, 72 h

Compound | MBC [µM]
O=C1N/C(=N\c2nc(-c3ccccc3)cs2)S/C1=C\c1ccccc1 | 108 (≈ 39.3 µg/mL)

System: Staphylococcus aureus
Test: Antibacterial activity against Staphylococcus aureus ATCC 6538 after 24 hr by microdilution test
Assay type: functional
Details: ATCC 6538, 24 h
Outline: as §1

Compound | MIC [µM]
O=C1N/C(=N\c2nc(-c3ccccc3)cs2)S/C1=C\c1ccccc1 | 54 (≈ 19.6 µg/mL)

System: Micrococcus flavus
Test: Bactericidal activity against Micrococcus flavus ATCC 10240 after 72 hrs by serial subcultivation method
Assay type: functional
Details: ATCC 10240, 72 h

Compound | MBC [µM]
O=C1N/C(=N\c2nc(-c3ccccc3)cs2)S/C1=C\c1ccccc1 | 27 (≈ 9.81 µg/mL)

System: Aspergillus fumigatus
Test: Antifungal activity against Aspergillus fumigatus after 72 hrs by serial dilution technique
Assay type: functional
Details: not given
Outline: as §2

Compound | MIC [µM]
O=C1N/C(=N\c2nc(-c3ccccc3)cs2)S/C1=C\c1ccccc1 | 19 (≈ 6.91 µg/mL)

System: Aspergillus flavus
Test: Fungicidal activity against Aspergillus flavus ATCC 9643 after 72 hrs by serial subcultivation method
Assay type: functional
Details: ATCC 9643, 72 h

Compound | MFC [µM]
O=C1N/C(=N\c2nc(-c3ccccc3)cs2)S/C1=C\c1ccccc1 | 25.2 (≈ 9.16 µg/mL)

System: Trichoderma viride
Test: Fungicidal activity against Trichoderma viride IAM 5061 after 72 hrs by serial subcultivation method
Assay type: functional
Details: IAM 5061, 72 h

Compound | MFC [µM]
O=C1N/C(=N\c2nc(-c3ccccc3)cs2)S/C1=C\c1ccccc1 | 25.2 (≈ 9.16 µg/mL)

System: Bacillus cereus
Test: Antibacterial activity against Bacillus cereus clinical isolate after 24 hr by microdilution test
Assay type: functional
Details: not given
Outline: as §1

Compound | MIC [µM]
O=C1N/C(=N\c2nc(-c3ccccc3)cs2)S/C1=C\c1ccccc1 | 6.8 (≈ 2.47 µg/mL)

System: Pseudomonas aeruginosa
Test: Antibacterial activity against Pseudomonas aeruginosa ATCC 27853 after 24 hr by microdilution test
Assay type: functional
Details: ATCC 27853, 24 h
Outline: as §1

Compound | MIC [µM]
O=C1N/C(=N\c2nc(-c3ccccc3)cs2)S/C1=C\c1ccccc1 | 27 (≈ 9.81 µg/mL)

System: Trichoderma viride
Test: Antifungal activity against Trichoderma viride IAM 5061 after 72 hrs by serial dilution technique
Assay type: functional
Details: IAM 5061, 72 h
Outline: as §2

Compound | MIC [µM]
O=C1N/C(=N\c2nc(-c3ccccc3)cs2)S/C1=C\c1ccccc1 | 12.6 (≈ 4.58 µg/mL)

System: Escherichia coli
Test: Antibacterial activity against Escherichia coli ATCC 35210 after 24 hr by microdilution test
Assay type: functional
Details: ATCC 35210, 24 h
Outline: as §1

Compound | MIC [µM]
O=C1N/C(=N\c2nc(-c3ccccc3)cs2)S/C1=C\c1ccccc1 | 54 (≈ 19.6 µg/mL)

System: Aspergillus fumigatus
Test: Fungicidal activity against Aspergillus fumigatus after 72 hrs by serial subcultivation method
Assay type: functional
Details: not given

Compound | MFC [µM]
O=C1N/C(=N\c2nc(-c3ccccc3)cs2)S/C1=C\c1ccccc1 | 25.2 (≈ 9.16 µg/mL)

System: Talaromyces funiculosus
Test: Fungicidal activity against Penicillium funiculosum ATCC 36839 after 72 hrs by serial subcultivation method
Assay type: functional
Details: ATCC 36839, 72 h

Compound | MFC [µM]
O=C1N/C(=N\c2nc(-c3ccccc3)cs2)S/C1=C\c1ccccc1 | 25.2 (≈ 9.16 µg/mL)

System: Penicillium ochrochloron
Test: Fungicidal activity against Penicillium ochrochloron ATCC 9112 after 72 hrs by serial subcultivation method
Assay type: functional
Details: ATCC 9112, 72 h

Compound | MFC [µM]
O=C1N/C(=N\c2nc(-c3ccccc3)cs2)S/C1=C\c1ccccc1 | 25.2 (≈ 9.16 µg/mL)

System: Listeria monocytogenes
Test: Antibacterial activity against Listeria monocytogenes NCTC 7973 after 24 hr by microdilution test
Assay type: functional
Details: NCTC 7973, 24 h
Outline: as §1

Compound | MIC [µM]
O=C1N/C(=N\c2nc(-c3ccccc3)cs2)S/C1=C\c1ccccc1 | 27 (≈ 9.81 µg/mL)

System: Staphylococcus aureus
Test: Bactericidal activity against Staphylococcus aureus ATCC 6538 after 72 hrs by serial subcultivation method
Assay type: functional
Details: ATCC 6538, 72 h

Compound | MBC [µM]
O=C1N/C(=N\c2nc(-c3ccccc3)cs2)S/C1=C\c1ccccc1 | 108 (≈ 39.3 µg/mL)

System: Bacillus cereus
Test: Bactericidal activity against Bacillus cereus clinical isolate after 72 hrs by serial subcultivation method
Assay type: functional
Details: not given

Compound | MBC [µM]
O=C1N/C(=N\c2nc(-c3ccccc3)cs2)S/C1=C\c1ccccc1 | 27 (≈ 9.81 µg/mL)

System: Penicillium ochrochloron
Test: Antifungal activity against Penicillium ochrochloron ATCC 9112 after 72 hrs by serial dilution technique
Assay type: functional
Details: ATCC 9112, 72 h
Outline: as §2

Compound | MIC [µM]
O=C1N/C(=N\c2nc(-c3ccccc3)cs2)S/C1=C\c1ccccc1 | 19 (≈ 6.91 µg/mL)
